The full list was thinned out, with hits kept by preference.
CDK5 p35 inh = CDK5/p35 (human) kinase inhibition; 330,000 compounds, 0.01% hits; Recombinant CDK5/p35, ADP-Glo luminescence, 60 min; Q00535+Q15078; AID 488839; inhibition, % at 10 µM;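 active = highest replicate inhibition of at least 50% and at least 75% of replicates reaching 50%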;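 also: plate controls were DMSO neutral control for no effect and GW8510 at 10 µM for full effect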
Dyrk1A ADPGlo = blocks rat Dyrk1A kinase activity | Q63470 | ADP-Glo luminescence, NFATc1 peptide | inhibition, % at 12.5 µM | 310,000 compounds, 0.43% hits; in the data active = inhibition above about 50%;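 also: plate controls were vehicle with enzyme for no effect and no enzyme for full effect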
STK33 inh = human STK33 kinase inhibition; Q9BYT3; purified STK33, MBP phosphorylation, ADP-Glo luminescence; inhibition, % at 10 µM; 320,000 compounds, 0.073% hits; AID 2661;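 active = inhibition at or above 25%, using the most active replicate where run in duplicate; inactive = inhibition below 25%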
GSK3 alpha inh = blocks human GSK-3 alpha kinase; P49840; ADP-Glo luminescence, 60 min; inhibition, % at 10 µM; 320,000 compounds, 0.1% hits; AID 2650;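 active = more than half of replicates show inhibition above 20%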;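 also: GST-tagged GSK-3 alpha with peptide substrate and 25 µM ATP; 0% = DMSO neutral wells and 100% = GW8510 positive control wells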
Target sequence (P49840 whole entry, looked up): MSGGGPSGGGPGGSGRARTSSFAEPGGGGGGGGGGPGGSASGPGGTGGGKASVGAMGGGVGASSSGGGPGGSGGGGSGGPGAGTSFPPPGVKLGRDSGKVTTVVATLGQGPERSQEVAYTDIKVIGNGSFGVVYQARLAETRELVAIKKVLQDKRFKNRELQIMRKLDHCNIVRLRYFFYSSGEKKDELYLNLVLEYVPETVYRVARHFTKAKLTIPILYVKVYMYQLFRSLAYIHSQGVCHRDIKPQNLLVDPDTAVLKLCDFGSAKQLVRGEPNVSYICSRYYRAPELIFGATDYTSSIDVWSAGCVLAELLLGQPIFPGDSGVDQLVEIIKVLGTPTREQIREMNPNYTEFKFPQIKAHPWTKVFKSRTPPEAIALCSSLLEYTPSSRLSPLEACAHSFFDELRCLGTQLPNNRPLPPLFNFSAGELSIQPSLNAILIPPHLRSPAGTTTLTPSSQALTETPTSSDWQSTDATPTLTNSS
GSK3B inh = inhibitors of human GSK3beta kinase | P49841 | GST-GSK3beta kinase, ADP-Glo luminescence, 60 min; stronger effect = lower value | activity score (negative = inhibition), % at 10 µM | 300,000 compounds, 0.038% hits;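 active = more than half of replicate wells score below -50%, meaning over 50% inhibition versus plate controls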;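 also: 0% = median DMSO wells and -100% = median GW8510 positive control wells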
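Assay system: GST-tagged human GSK3beta kinase, cell-free; Input: 1.6 ng GSK3beta; Medium: Tris/MgCl2 kinase buffer; Timing: 60 min enzyme reaction, room temperature; Signal: ADP-Glo luminescence quantifying ADP generated by kinase; Evaluation: score relative to plate controls; Benchmarks: DMSO neutral wells and GW8510 at 20 µM as positive.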
Dyrk1A artifact = interferes with ADP-Glo luciferase readout without Dyrk1A. shares compounds with Dyrk1A ADPGlo. ADP-Glo luciferase artifact assay, no Dyrk1A, luminescence. AC50, µM (highest dose often 12 µM), for inactives: at the highest dose activity change, negative = inhibition. 1,300 tested, under 10 active. AID 588348;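 active = fitted half-maximal dose AC50 no more than ten times the top valid tested dose, with luminescence dropping as dose rises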
Starred values were filed as active, the others as inactive; . = no result given.

SMILES | CDK5 p35 inh | Dyrk1A ADPGlo | STK33 inh | GSK3 alpha inh | GSK3B inh | Dyrk1A artifact
CC(C)NCc1c(O)c(Br)cc2oc3c(c12)CCCC3 | -1 | 4 | . | . | . | .
O=C(Nc1ncc2c(n1)-c1ccccc1CC2)c1ccc(Cl)cc1 | 2 | 59* | -1 | -2 | 0 | 8%
CN1CCCC1CCNc1ccc2c(=O)c3ccccc3oc2c1 (stereo unspecified) | 0 | 16 | 13 | 7 | 2 | .
O=C(NNC1=C(C(=O)C(F)(F)F)CCC1)c1ccccc1O | -1 | 56* | 2 | -2 | 1 | 10%
C=CCN1C(=O)/C(=C/c2ccccc2)S/C1=N/c1nccs1 | -1 | 58* | 0 | -1 | 1 | 7%
O=C(O)c1ccc2c(c1)S(=O)(=O)c1cc(Cl)ccc1C2=O | -1 | 66* | -2 | 74* | . | 7%
C=CCNc1nc(N)c([N+](=O)[O-])c(N2CCCCCC2)n1 | 2 | 22 | -2 | 22 | -7 | .
O=C1NCCCc2c1oc1cc(Br)c(O)c(Br)c21 | 4 | 66* | 12 | 36 | 0 | .
O=C(c1cccc2c1-c1ccccc1/C2=N/O)N1CCCCC1 | -2 | 60* | 7 | 4 | -3 | 10%
O=C(Nc1cccc(-c2nc3ncccc3o2)c1)c1cc2ccccc2o1 | 0 | 56* | 2 | -2 | 1 | 8%
Cc1ccc(Sc2ccc(/C=N/O)cc2[N+](=O)[O-])cc1 | 2 | 4 | -2 | 0 | -1 | .
CN(C)C=NC1=NN(c2cccc(C(F)(F)F)c2)CC1 | 0 | 5 | -1 | . | -1 | .
COc1cc(C(=O)Nc2cccc(-c3nncn3C)c2)cc(OC)c1OC | 1 | 77* | 6 | 0 | 2 | 10%
COC(=O)c1sc2cnccc2c1N | 2 | 58* | 10 | 30 | -16 | 9%
Cc1cc(-c2ccc(C(=O)O)s2)cnc1N | 0 | 65* | -1 | 0 | -4 | 9%
O=C(NNC(=O)c1ccncc1)Nc1ccc(N=Nc2ccccc2)cc1 | 0 | 7 | . | . | . | .
CCOc1ccc(NC(=S)N(CCc2c(C)[nH]c3ccc(C)cc23)Cc2cccnc2)cc1 | 0 | -3 | 2 | -1 | -2 | .
CS(=O)(=O)Nc1ccc(-c2ccc(/C=C3\SC(N)=NC3=O)o2)cc1 | 5 | 84* | -1 | 55* | 0 | 10%
CCOc1cc(N2CCOCC2)c(OCC)cc1NC(=O)CN1C(=O)NC(CC)(c2ccc(F)cc2)C1=O (stereo unspecified) | -1 | 1 | . | . | . | .
CN1CCc2c(sc3c2c(=O)n(-c2ccccc2)c2nncn32)C1 | 2 | 4 | 0 | . | -21 | .
CCOC(=O)C1CCCN(c2c(N3CCN(C4CCCCC4)CC3)c(=O)c2=O)C1 (stereo unspecified) | 0 | 60* | -1 | -2 | 1 | 6%
CC[C@]12C(=O)N(C)C[C@H]([C@@H]3C(=O)N(C)C(=O)[C@@H]31)N2C(=O)c1ccccc1 | 2 | 18 | . | . | . | .
O=C(Cc1cccc(NC(=O)C2CCCN(C(=O)C3CCCCC3)C2)c1)Nc1ccc(C(=O)N2CCCCC2)cc1 (stereo unspecified) | 1 | . | . | . | . | .
CC(Oc1ccccc1)C(=O)Nc1ccc(F)c(S(=O)(=O)N2CCOCC2)c1 (stereo unspecified) | -1 | -5 | . | . | . | .
COc1ccc(NC(=S)N(CCc2c(C)[nH]c3ccccc23)Cc2cccnc2)cc1 | 2 | 60* | 0 | 0 | 3 | 9%
SMILES | CDK5 p35 inh | Dyrk1A ADPGlo | STK33 inh | GSK3 alpha inh | GSK3B inh | Dyrk1A artifact
N#Cc1c(N)nc2c3c(sc(=N)c2c1N)NC(=O)CC3c1c(F)cccc1Cl (stereo unspecified) | -1 | 67* | 0 | 5 | -4 | 10%
COc1cc(-c2cc(=O)c3c(O)c(OC)c(OC)c(O)c3o2)ccc1O | 5 | 80* | 46* | 42 | -26 | 7%
COc1ccccc1NC(=S)N/N=C/c1ccc(O)cc1 | 4 | 51* | 5 | 8 | -1 | 11%
NC1=NC(=O)/C(=C/c2ccc(-c3ccc(S(N)(=O)=O)cc3)o2)S1 | 40 | 77* | 0 | 65* | -2 | 13%
CN(C)CC1(C)Cc2ccsc2C1O (stereo unspecified) | 1 | . | . | . | . | .
Cc1cc(C(=O)CSc2nn(-c3ccccc3)c(=S)s2)c(C)n1Cc1ccco1 | -1 | 57* | -1 | 4 | -1 | 5%
CCOC(=O)C1CCCN(c2c(N3CCC(N4CCCCC4)CC3)c(=O)c2=O)C1 (stereo unspecified) | -1 | -2 | 1 | -1 | 11 | .
COC(=O)C1=C(C(=O)OC)C(c2cc(Br)ccc2O)c2sc(=O)[nH]c2S1 (stereo unspecified) | 2 | 63* | 0 | 22 | . | 9%
Cc1c(C(=O)OCC(=O)N2c3ccccc3CC2C)oc2ccccc12 (stereo unspecified) | 1 | 0 | 33* | 8 | -4 | .
O=C(CN(C1CCCCC1)S(=O)(=O)c1ccc(F)cc1)NCC1CCCO1 (stereo unspecified) | -1 | 3 | . | . | . | .
CN(c1ccccc1)c1nc(N)c([N+](=O)[O-])c(NC2CCCCC2)n1 | 1 | -2 | -1 | 1 | 3 | .
COc1ccc(CC(=O)Nc2nc(C)cs2)cc1OC | -1 | -11 | -2 | -2 | . | .
CC(=O)C1CCC2C3CC=C4CC(SC(=N)N)CCC4(C)C3CCC12C (stereo unspecified) | 1 | -2 | . | . | . | .
CCC(=O)Nc1c(C#N)c2nc3ccccc3nc2n1-c1ccccc1C | -1 | 55* | 0 | 14 | -5 | 8%
Cn1c(N)nc2nc[nH]c2c1=S | 0 | 13 | . | . | . | .
O=C(O)c1cccc2c1/C(=N/O)c1ccccc1-2 | -3 | 81* | 4 | 2 | 1 | 9%
COc1ccc2nc3c(cc2c1)c(NC(=O)C1CCCO1)nn3CC(C)C (stereo unspecified) | 28 | 79* | 1 | 99* | -88* | 10%
O=C(O)c1ccc(N=Nc2c(O)[nH]c3cc(Cl)ccc23)cc1 | 4 | . | 2 | 28 | -27 | .
COc1ccc2[nH]c3c(C)c4ccncc4c(C)c3c2c1 | -1 | 56* | 6 | -1 | 3 | 10%
CC(=O)Nc1ccc(/C=C/c2nc3ccccc3o2)cc1 | 0 | 59* | -1 | -2 | -1 | 9%
CCCCCCCCNS(=O)(=O)CCNCc1ccco1 | 1 | 13 | . | . | . | .
CCn1c(=S)[nH]c2c(=O)n(C)c(=O)n(C)c21 | -1 | 5 | . | . | . | .
Cc1cccc(Cl)c1OCCCCn1ccnc1 | 1 | 56* | 3 | 5 | 1 | 11%
COC(=O)[C@]1(CC(C)C)N[C@H](c2ccc(-c3cccc(Cl)c3)cc2)[C@@H]2C(=O)N(C)C(=O)[C@@H]21 | 1 | 56* | 1 | -2 | -1 | 9%
CCOC(=O)C1=C(C(=O)OCC)N(CC2CCCCC2)CCC1=O | -5 | 5 | . | . | . | .
CCN1CCN(c2c(C=O)c(Cl)nc3ccc(OC)cc23)CC1 | 1 | 15 | 3 | 82* | -55* | .
